Bioassay records from PubChem.
TAAR1 antagonist: human TAAR1 antagonism; Q96RJ0; CHO RD-HGA16 TAAR1, Fluo-8 calcium fluorescence, antagonist; inhibition, % at 3 µM; 1.5% of 360,000 active; AID 624466;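 active = inhibition above a per-plate cutoff, the mean inhibition of test compounds on that plate plus 3 SD, cut at about 49% in these data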;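 note: 0% = DMSO plus EC80 beta-PEA response and 100% = DMSO alone without agonist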
Target sequence (Q96RJ0 whole entry, looked up): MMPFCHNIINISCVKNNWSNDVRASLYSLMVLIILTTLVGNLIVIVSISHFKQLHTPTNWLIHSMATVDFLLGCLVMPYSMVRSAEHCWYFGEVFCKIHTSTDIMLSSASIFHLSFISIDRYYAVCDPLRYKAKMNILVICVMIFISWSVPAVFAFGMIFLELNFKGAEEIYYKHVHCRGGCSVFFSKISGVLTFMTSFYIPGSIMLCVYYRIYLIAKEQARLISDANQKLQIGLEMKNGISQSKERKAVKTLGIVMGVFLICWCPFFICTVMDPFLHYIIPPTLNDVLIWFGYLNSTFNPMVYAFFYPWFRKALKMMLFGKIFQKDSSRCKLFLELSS
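Test system – hTAAR1-expressing CHO RD-HGA16 cells, Gα16-coupled · Also added – β-PEA at EC80 concentration, post-compound challenge · Compound – 3 µM, single point · Incubation – dye loading 75 min at 37 °C, then 30 min room temperature · Measured by – Fluo-8 intracellular calcium dye fluorescence, real-time kinetic reads · Benchmarks – vehicle and agonist controls · Replicates – singlicate, one well per test compound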
TAAR1 ag: agonists of human TAAR1 | CHO RD-HGA16 TAAR1, Fluo-8 calcium fluorescence; vehicle wells 0%, saturating PEA agonist 100% | activation, % at 3 µM | 0.99% of 360,000 active | AID 624467;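 active = activation above the mean activation of all test compounds in the run plus 3 SD, cut at about 38% in these data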
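Repeats: no replicates (n 1) | Material: CHO-derived RD-HGA16 cells with stable Gα16 and human TAAR1 | Technique: Kinetic Fluo-8 calcium fluorescence | Schedule: 17-24 h seeding, 75 min 37 °C dye, 30 min RT | Evaluation: % activation from peak over basal fluorescence ratio, DMSO-to-PEA scaled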
GPR7 antagonist: antagonists of human GPR7 (neuropeptides B/W receptor 1); GPR7-expressing cells, fluorescence antagonist assay; inhibition, % at 4.4 µM; 1.1% of 290,000 active; AID 1861; in the data active = inhibition above about 16%, passing the limit was not always enough;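 note: cells stimulated with the agonist NPW; 0% = agonist with vehicle and 100% = vehicle without agonist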
Target sequence (P48145 whole entry, looked up): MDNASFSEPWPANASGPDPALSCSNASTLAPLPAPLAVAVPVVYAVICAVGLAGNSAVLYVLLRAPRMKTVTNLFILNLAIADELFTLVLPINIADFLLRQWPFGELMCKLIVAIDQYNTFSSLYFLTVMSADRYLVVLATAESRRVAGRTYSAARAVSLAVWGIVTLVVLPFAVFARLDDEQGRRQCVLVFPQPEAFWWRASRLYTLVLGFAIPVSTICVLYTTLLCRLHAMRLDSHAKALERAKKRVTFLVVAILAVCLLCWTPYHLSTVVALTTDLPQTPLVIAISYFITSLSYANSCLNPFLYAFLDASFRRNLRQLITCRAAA
OX1R antag-1: antagonists of human orexin 1 receptor; CHO/OX1R cells, Fluo-8 calcium fluorescence, orexin A; AID 434989; O43613; 0.43% of 330,000 active; inhibition, % at 5 µM;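 active = inhibition above its plate's threshold, mean inhibition of all tested compounds on the plate plus 3 SD, cut at about 37% in these data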;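 note: 0% = orexin A challenge wells and 100% = SB-334867-A antagonist wells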
OX1R antag-2: OX1R (human) antagonism; AID 485270; inhibition, % at 6.6 µM; 1.8% of 330,000 active; OX1R-expressing cells, FRET antagonist read-out; in the data active = inhibition mostly above about 38%, no sharp cut-off; inactive = mostly below about 40%;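 note: 0% = agonist challenge alone and 100% = reference antagonist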
CHO parental Ca: counter-screen for OX1R antagonists: effect in parental CHO cells; inhibition, % at 5.6 µM; 0.63% of 330,000 active; parental CHO-K1, ATP-induced calcium, Fluo-8 fluorescence;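 active = inhibition above that plate's mean sample inhibition plus 3 SD, cut at about 26% in these data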;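 note: 0% = ATP-challenged DMSO wells and 100% = DMSO wells without ATP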
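Assay system – parental CHO cells · Reagent – ATP stimulus · Detection – intracellular calcium via Fluo-8 no-wash fluorescent dye · Evaluation – percent inhibition of ATP-evoked calcium rise, normalized to controls · Controls – ATP wells versus no-ATP DMSO wells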
Starred values were filed as active, the others as inactive. Only some compounds are listed: those with a hit (about 4.5% of all), similar ones and a draw of the others.

`CCC(C)c1ccc(NC(=O)Nc2cccnc2)cc1` (stereo not drawn) gave TAAR1 antagonist 32, TAAR1 ag 1, GPR7 antagonist -16, OX1R antag-1 -3, OX1R antag-2 20 and CHO parental Ca -1.
For C=CCN1C(=O)c2ccc(C(=O)N(C)CC(=O)Nc3ccc(OCC)c(OCC)c3)cc2C1=O the results were TAAR1 antagonist -19, TAAR1 ag 1, OX1R antag-1 -5, OX1R antag-2 27 and CHO parental Ca 39*.
For COc1ccc(OC)c(/C=N\NC(=O)c2cc3c(ccc4ccccc43)o2)c1 the results were TAAR1 antagonist 27, TAAR1 ag 3, GPR7 antagonist -7, OX1R antag-1 17, OX1R antag-2 73* and CHO parental Ca -12.
COc1ccc(S(=O)(=O)N(CC(=O)NCCSc2ccccn2)c2ccccc2)cc1 was read as TAAR1 antagonist 44, TAAR1 ag 12, GPR7 antagonist -23, OX1R antag-1 -21, OX1R antag-2 18 and CHO parental Ca -23.
`C[C@H](O)[C@@H]1CN2CCc3ccc(-c4ccc5c(c4)OCO5)cc3[C@@H]2C[C@@H]1N(C)C(=O)c1cccc(Cl)c1` gave TAAR1 antagonist -31 and TAAR1 ag -2.
Screening CC(/C=N/NC(=O)c1cc(-c2ccc(C)o2)[nH]n1)=C\c1ccccc1 returned TAAR1 antagonist 18, TAAR1 ag 3, GPR7 antagonist -9, OX1R antag-1 2, OX1R antag-2 59* and CHO parental Ca -14.
For CS(=O)(=O)c1cccc(C(=O)N(CCc2ccccc2)Cc2cccs2)c1 the results were TAAR1 antagonist -12, TAAR1 ag 38*, GPR7 antagonist 7, OX1R antag-1 -9, OX1R antag-2 13 and CHO parental Ca -10.
`COC(=O)c1c(NC(=O)C2c3ccccc3Oc3ccccc32)sc(C)c1C` gave TAAR1 antagonist -19, TAAR1 ag 1, GPR7 antagonist 7, OX1R antag-1 -27, OX1R antag-2 12 and CHO parental Ca -9.
COCCNC(=O)C(c1ccc(C)o1)N(Cc1ccc(OC)cc1)C(=O)Cn1nnc2ccccc21 (stereo not drawn) was read as TAAR1 antagonist 31, TAAR1 ag 41*, GPR7 antagonist 3, OX1R antag-1 -14, OX1R antag-2 21 and CHO parental Ca -10.
Screening C=CC[C@H](CC(=O)N(CCO)Cc1ccccc1)C(=O)N[C@H](COC(=O)[C@@H](CC=C)Cc1ccc(F)cc1)Cc1ccccc1 returned TAAR1 antagonist 52*, TAAR1 ag 8, OX1R antag-1 5, OX1R antag-2 18 and CHO parental Ca -5.
`Cc1ccc([C@H]2C(C(=O)O)=CC[C@@H](c3ccc(C(C)C)cc3)N2S(=O)(=O)c2ccc(C)cc2)cc1` gave TAAR1 antagonist 12, TAAR1 ag 1, OX1R antag-1 29, OX1R antag-2 29 and CHO parental Ca 37*.
`O=C(CNC(=O)c1ccc(Br)cc1)NCC(=O)OCC(=O)c1ccc(F)cc1` gave TAAR1 antagonist -22, TAAR1 ag 0 and GPR7 antagonist -3.
Cc1ccc(C(=O)N/C(=C\c2ccc([N+](=O)[O-])cc2)C(=O)NCCc2ccccc2)cc1 was read as TAAR1 antagonist 14, TAAR1 ag 43*, GPR7 antagonist -6, OX1R antag-1 1, OX1R antag-2 10 and CHO parental Ca 18.
For O=C(Nc1ccccc1C(=O)N1CCN(c2ccccc2)CC1)c1ccco1 the results were TAAR1 antagonist 10, TAAR1 ag 3, GPR7 antagonist 0, OX1R antag-1 13, OX1R antag-2 51* and CHO parental Ca -20.
`C#CCOCCOCCOCCNc1nc(N2CCN(C(=O)CCCCCCCCCCNC(=O)[C@H](CCCCN)n3cc(C[C@@H](C)CC)nn3)CC2)nc(N2CCN(C(=O)CCCCCCCCCCNC(=O)[C@H](CCCCN)n3cc(C[C@@H](C)CC)nn3)CC2)n1` gave OX1R antag-1 33, OX1R antag-2 -9 and CHO parental Ca 101*.
Screening CC(OC(=O)Cc1ccc(Cl)cc1)C(=O)NC1CCCCC1C (stereo not drawn) returned TAAR1 antagonist -33 and TAAR1 ag 0.
Nc1nc(-c2ccccc2)c(CCCNc2ccccc2)c(=O)[nH]1 was read as TAAR1 antagonist 10 and TAAR1 ag 2.
`COc1ccc(S(=O)(=O)N2CCOC2CNC(=O)C(=O)NCCc2c[nH]c3ccccc23)cc1C` (stereo not drawn) gave TAAR1 antagonist 37, TAAR1 ag 9, GPR7 antagonist -9, OX1R antag-1 5, OX1R antag-2 55* and CHO parental Ca -1.
`CC(C)(C)c1ccc(-c2cn(-c3ccc(Br)cc3)c3[n+]2CCCS3)cc1` gave TAAR1 antagonist 15, TAAR1 ag 6 and GPR7 antagonist 56*.
Screening C=CCC[C@H](Cc1ccc(F)cc1)C(=O)OC[C@@H](Cc1c[nH]c2ccccc12)NC(=O)[C@@H](CC=C)CC(=O)N(CCO)Cc1ccccc1 returned TAAR1 antagonist 51*, TAAR1 ag 6, OX1R antag-1 10, OX1R antag-2 12 and CHO parental Ca -4.
Screening CN1CCCCC(NC(=O)c2cccc(F)c2)C1=O (stereo not drawn) returned TAAR1 antagonist 3 and TAAR1 ag 1.
For COc1ccc(C(C(=O)NCc2ccccc2)N(Cc2ccco2)C(=O)c2snc(C(N)=O)c2N)cc1 (stereo not drawn) the results were TAAR1 antagonist 64*, TAAR1 ag 17, GPR7 antagonist -1, OX1R antag-1 -11, OX1R antag-2 23 and CHO parental Ca -3.
`COCCNC(=O)c1ccc2c3n(nc2c1)-c1ccc(C)cc1CO3` gave TAAR1 antagonist 4, TAAR1 ag 0, OX1R antag-1 -13, OX1R antag-2 64* and CHO parental Ca -20.
`O/N=C/c1ccc2cccc(OCc3ccccc3)c2n1` gave TAAR1 antagonist 3, TAAR1 ag 10, GPR7 antagonist 2, OX1R antag-1 -9, OX1R antag-2 8 and CHO parental Ca -15.
`CNC12CCc3cc(OC)c(OC)c(c31)-c1cc3c(cc1C2)OCO3` (stereo not drawn) gave TAAR1 antagonist -24 and TAAR1 ag -2.
For CC(NC(=O)CN1C(=O)c2ccccc2C1=O)c1ccccc1 (stereo not drawn) the results were TAAR1 antagonist -8, TAAR1 ag 0, GPR7 antagonist 2, OX1R antag-1 5, OX1R antag-2 13 and CHO parental Ca -5.
`CCCNC(=O)C(CC)NC(=O)c1cccc([N+](=O)[O-])c1` (stereo not drawn) gave TAAR1 antagonist -2, TAAR1 ag 5, OX1R antag-1 -14, OX1R antag-2 15 and CHO parental Ca -10.
For COc1cccc(N2CCN(CC(=O)Nc3ccccc3C(=O)NCCc3ccccc3)CC2)c1 the results were TAAR1 antagonist 53*, TAAR1 ag 30, OX1R antag-1 0, OX1R antag-2 4 and CHO parental Ca -27.
Screening O=[N+]([O-])c1cnccc1Nc1cccc(F)c1 returned TAAR1 antagonist 5, TAAR1 ag 0, GPR7 antagonist -9, OX1R antag-1 -8, OX1R antag-2 75* and CHO parental Ca -6.
